ChEMBL document CHEMBL1795318, “Development of tetrahydroisoquinoline-based hydroxamic acid derivatives: potent histone deacetylase inhibitors with marked in vitro and in vivo antitumor activities” (J Med Chem, 2011)
Each block holds one compound with its values, some of them ahead of it. Active and inactive are the calls of the source. The rule behind the calls is not given here.

Legend:
Histone deacetylase 8 = target: T1, Histone deacetylase 8 (Homo sapiens, UniProt Q9BY41); assay: Inhibition of HDAC8 after 30 mins by fluorescence microplate reader
T1 sequence (Q9BY41 whole entry): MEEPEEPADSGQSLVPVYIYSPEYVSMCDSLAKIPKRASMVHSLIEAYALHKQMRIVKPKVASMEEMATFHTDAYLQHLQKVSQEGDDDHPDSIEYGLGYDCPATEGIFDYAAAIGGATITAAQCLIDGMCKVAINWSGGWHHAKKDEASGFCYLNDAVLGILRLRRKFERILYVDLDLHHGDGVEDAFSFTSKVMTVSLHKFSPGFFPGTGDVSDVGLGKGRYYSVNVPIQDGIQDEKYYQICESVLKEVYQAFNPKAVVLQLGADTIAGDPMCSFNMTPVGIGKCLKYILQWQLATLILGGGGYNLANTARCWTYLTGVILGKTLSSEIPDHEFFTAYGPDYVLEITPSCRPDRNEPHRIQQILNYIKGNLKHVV
Summary of the method: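 HDAC8 mixed with compound at various concentrations, fluorogenic substrate added, 37 °C for 30 min; stopped with developer containing trypsin and TSA. Fluorescence read after 20 min (ex 390/em 460 nm); inhibition relative to control wells, IC50 by regression of concentration/inhibition data; mean ± SD of at least three determinations.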

A549 = assay: Cytotoxicity against human A549 cells after 48 hrs by MTT assay; format: functional, cell-based; settings: A549, 48 h
Summary of the method: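 Cells kept in RPMI1640 with 10% FBS, 37 °C, 5% CO₂; seeded day before dosing, grown ≥4 h, treated with a concentration series for 48 h. MTT 0.5% solution added, 4 h further; formazan dissolved in DMSO 15 min, absorbance at 570 nm. Mean of three experiments.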

MDA-MB-231 [1] = assay: Cytotoxicity against human MDA-MB-231 cells after 48 hrs by MTT assay; format: functional, cell-based; settings: MDA-MB-231, 48 h
[2] = target: T2, Protein deacetylase HDAC6 (Homo sapiens, UniProt Q9UBN7); assay: Inhibition of HDAC6 in human HeLa cell nuclear extract after 30 mins by fluorescence microplate reader
T2 sequence (Q9UBN7 whole entry): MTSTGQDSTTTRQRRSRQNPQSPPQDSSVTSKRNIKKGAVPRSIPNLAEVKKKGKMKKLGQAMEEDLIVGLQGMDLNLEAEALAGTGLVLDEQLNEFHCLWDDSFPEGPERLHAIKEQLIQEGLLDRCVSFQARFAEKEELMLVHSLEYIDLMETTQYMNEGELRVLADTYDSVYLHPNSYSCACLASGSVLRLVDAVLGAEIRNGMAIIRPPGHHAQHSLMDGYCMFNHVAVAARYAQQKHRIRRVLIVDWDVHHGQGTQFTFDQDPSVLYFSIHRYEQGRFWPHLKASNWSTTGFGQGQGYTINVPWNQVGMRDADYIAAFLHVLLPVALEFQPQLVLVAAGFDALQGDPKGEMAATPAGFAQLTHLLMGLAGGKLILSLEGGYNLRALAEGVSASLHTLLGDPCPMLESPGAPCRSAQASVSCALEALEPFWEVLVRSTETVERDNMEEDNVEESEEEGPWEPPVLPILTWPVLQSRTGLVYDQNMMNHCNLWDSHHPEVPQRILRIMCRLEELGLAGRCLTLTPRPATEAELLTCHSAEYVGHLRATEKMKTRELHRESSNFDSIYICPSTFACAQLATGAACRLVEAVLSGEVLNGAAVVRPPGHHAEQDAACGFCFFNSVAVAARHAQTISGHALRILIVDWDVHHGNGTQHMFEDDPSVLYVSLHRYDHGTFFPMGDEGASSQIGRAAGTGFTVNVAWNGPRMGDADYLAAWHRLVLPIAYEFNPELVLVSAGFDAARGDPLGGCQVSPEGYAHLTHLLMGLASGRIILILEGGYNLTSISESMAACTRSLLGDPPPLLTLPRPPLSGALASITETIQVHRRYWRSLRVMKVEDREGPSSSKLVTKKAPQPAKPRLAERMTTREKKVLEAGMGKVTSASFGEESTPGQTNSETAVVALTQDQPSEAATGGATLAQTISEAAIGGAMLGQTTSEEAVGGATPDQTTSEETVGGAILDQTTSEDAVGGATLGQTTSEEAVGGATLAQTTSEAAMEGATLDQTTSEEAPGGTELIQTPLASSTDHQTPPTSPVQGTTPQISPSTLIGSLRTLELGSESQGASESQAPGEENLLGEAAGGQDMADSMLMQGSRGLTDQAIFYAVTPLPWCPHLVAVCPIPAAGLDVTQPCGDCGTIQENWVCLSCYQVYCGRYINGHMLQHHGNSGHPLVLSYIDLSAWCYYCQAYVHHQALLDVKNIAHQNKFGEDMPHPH

NB-4 = assay: Cytotoxicity against human NB4 cells after 48 hrs by MTT assay; format: functional, cell-based; settings: NB-4, 48 h
HL-60 = assay: Cytotoxicity against human HL60 cells after 48 hrs by MTT assay; format: functional, cell-based; settings: HL-60, 48 h
K562 = assay: Cytotoxicity against human K562 cells after 48 hrs by MTT assay; format: functional, cell-based; settings: K562, 48 h
HeLa = assay: Cytotoxicity against human HeLa cells after 48 hrs by MTT assay; format: functional, cell-based
Histone deacetylase = assay: Inhibition of HDAC in human HeLa cell nuclear extract after 30 mins by fluorescence microplate reader; format: protein assay
MDA-MB-231 [3] = assay: Cell cycle arrest in human MDA-MB-231 cells assessed as accumulation at G2 phase at 2 to 5 uM after 48 hrs by flow cytometry analysis; format: functional, cell-based
MDA-MB-231 [4] = assay: Antitumor activity against human MDA-MB-231 cells xenografted in athymic nude mouse assessed as tumor growth inhibition at 90 mg/kg, ip qd for 21 days; format: functional; settings: route intraperitoneal
[5] = Cytotoxicity against human ES2 cells after 48 hrs by MTT assay; format: functional, cell-based; settings: ES-2, 48 h
MDA-MB-231 [6] = assay: Antitumor activity against human MDA-MB-231 cells xenografted in athymic nude mouse assessed as tumor growth delay at 90 mg/kg, ip qd for 21 days; format: functional, organism-based; design: dose 90 mg/kg
MDA-MB-231 [7] = assay: Cell cycle arrest in human MDA-MB-231 cells assessed as accumulation at G1 phase at 0.5 uM after 48 hrs by flow cytometry analysis; format: functional, cell-based

Structure (SMILES): CC[C@H](C)[C@H](N)C(=O)N1Cc2cc(OCC(=O)NO)ccc2C[C@H]1C(=O)Nc1ccc(OC)cc1
IC50 (Histone deacetylase 8): 1040 nM

Structure (SMILES): COc1ccc(NC(=O)[C@@H]2Cc3ccc(OCC(=O)NO)cc3CN2CCCc2ccccc2)cc1
IC50 (Histone deacetylase 8): 1720 nM

Structure (SMILES): COc1ccc(NC(=O)[C@@H]2Cc3ccc(OCC(=O)NO)cc3CN2C(=O)CN)cc1
IC50 (Histone deacetylase 8): 2140 nM

Structure (SMILES): COc1ccc(NC(=O)[C@@H]2Cc3ccc(OCC(=O)NO)cc3CN2Cc2ccccc2)cc1
IC50 (Histone deacetylase 8): 1920 nM

Structure (SMILES): COc1ccc(NC(=O)[C@@H]2Cc3ccc(OCC(=O)NO)cc3CN2C(=O)CCc2ccccc2)cc1
IC50 (A549): 4800 nM
IC50 (MDA-MB-231 [1]): 1520 nM
IC50 (Histone deacetylase 8): 502 nM

Structure (SMILES): COc1ccc(NC(=O)[C@@H]2Cc3ccc(OCC(=O)NO)cc3CN2CCc2ccccc2)cc1
IC50 (Histone deacetylase 8): 1020 nM

Structure (SMILES): COc1ccc(NC(=O)[C@@H]2Cc3ccc(OCC(=O)NO)cc3CN2C(=O)[C@@H](N)CC(C)C)cc1
IC50 (Histone deacetylase 8): 675 nM

These reach a lower IC50 (Histone deacetylase 8). Values come first.

IC50 (Histone deacetylase 8): 481 nM
Structure (SMILES): COc1ccc(NC(=O)[C@@H]2Cc3ccc(OCC(=O)NO)cc3CN2C(=O)[C@@H]2CCCN2)cc1

IC50 (Histone deacetylase 8): 141 nM
Structure (SMILES): COc1ccc(NC(=O)[C@@H]2Cc3ccc(OCC(=O)NO)cc3CN2C(=O)Cc2ccccc2)cc1
IC50 (A549): 117000 nM
IC50 (MDA-MB-231 [1]): 4450 nM

IC50 (Histone deacetylase 8): 368 nM
Structure (SMILES): COc1ccc(NC(=O)[C@@H]2Cc3ccc(OCC(=O)NO)cc3CN2C(=O)[C@@H](N)Cc2ccccc2)cc1

IC50 (Histone deacetylase 8): 103 nM
Structure (SMILES): COc1ccc(NC(=O)[C@@H]2Cc3ccc(OCC(=O)NO)cc3CN2C(=O)[C@H](Cc2ccccc2)NC(=O)OC(C)(C)C)cc1
IC50 (A549): 12700 nM
IC50 (MDA-MB-231 [1]): 1290 nM

IC50 (Histone deacetylase 8): 182 nM
Structure (SMILES): COc1ccc(NC(=O)[C@@H]2Cc3ccc(OCC(=O)NO)cc3CN2C(=O)[C@H](C)NC(=O)OC(C)(C)C)cc1

IC50 [2]: 141 nM
IC50 (Histone deacetylase): 65 nM
IC50 (Histone deacetylase 8): 192 nM
Structure (SMILES): CC[C@H](C)[C@H](NC(=O)[C@@H]1CCCN1C(=O)OC(C)(C)C)C(=O)N1Cc2cc(OCC(=O)NO)ccc2C[C@H]1C(=O)Nc1ccc(OC)cc1
IC50 (NB-4): 5150 nM
IC50 (HL-60): 76800 nM
IC50 (K562): 2320 nM
IC50 (HeLa): 184000 nM

IC50 (Histone deacetylase 8): 114 nM
Structure (SMILES): COc1ccc(NC(=O)[C@@H]2Cc3ccc(OCC(=O)NO)cc3CN2C(=O)CCCc2ccccc2)cc1
IC50 (A549): 3580 nM
IC50 (MDA-MB-231 [1]): 2770 nM

IC50 [2]: 94 nM
IC50 (Histone deacetylase): 447 nM
IC50 (Histone deacetylase 8): 263 nM
Structure (SMILES): CC[C@H](C)[C@@H](CN1Cc2cc(OCC(=O)NO)ccc2C[C@H]1C(=O)Nc1ccc(OC)cc1)NC(=O)OC(C)(C)C
IC50 (NB-4): 3870 nM
Activity (MDA-MB-231 [3]): Active
IC50 (HL-60): 42700 nM
IC50 (K562): 7000 nM
T/C (MDA-MB-231 [4]): 47%
IC50 (HeLa): 29200 nM
IC50 [5]: 7200 nM
Activity (MDA-MB-231 [6]): Active
Activity (MDA-MB-231 [7]): Active
IC50 (MDA-MB-231 [1]): 2200 nM

IC50 [2]: 158 nM
IC50 (Histone deacetylase): 297 nM
IC50 (Histone deacetylase 8): 333 nM
Structure (SMILES): CC[C@H](C)[C@@H](CN1Cc2cc(OCC(=O)NO)ccc2C[C@H]1C(=O)Nc1ccc(OC)cc1)NC(=O)CC(C)(C)C
IC50 (NB-4): 5570 nM
IC50 (HL-60): 25700 nM
IC50 (K562): 10000 nM
T/C (MDA-MB-231 [4]): 87%
IC50 (HeLa): 63500 nM
Activity (MDA-MB-231 [6]): Active
IC50 (MDA-MB-231 [1]): 2540 nM
